# Results as given in ChEMBL document CHEMBL1152649, “Synthesis, cytotoxicity and human telomerase inhibition activities of a series of 1,2-heteroannelated anthraquinones and anthra[1,2-d]imidazole-6,11-dione homologues” (2009).
# Experiments:
# T47D = assay: Antiproliferative activity against human T47D cells assessed as cell growth at 10 uM; assay type: functional; details: read-out: Activity
# Method in brief: (§1)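 NCI 60 cell line panel, single dose (10^-5 M), run per the Developmental Therapeutics Program protocol (one dose mean graph). Each result is the growth percentage of treated cells relative to untreated control cells.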
# UO-31 = assay: Antiproliferative activity against human UO31 cells assessed as cell growth at 10 uM; assay type: functional; details: read-out: Activity; method in brief: as §1
# MOLT-4 = assay: Antiproliferative activity against human MOLT4 cells assessed as cell growth at 10 uM; assay type: functional; details: read-out: Activity
# Method in brief: (§2)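 NCI 60 cell line panel, single-dose screen (10^-5 M) run by the developmental therapeutics program protocol. Results are given as growth percent of treated cells relative to untreated control cells for each line.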
# SR = assay: Antiproliferative activity against human SR cells assessed as cell growth at 10 uM; assay type: functional; details: read-out: Activity; method in brief: as §1
# OVCAR-4 = assay: Antiproliferative activity against human OVCAR4 cells assessed as cell growth at 10 uM; assay type: functional; details: read-out: Activity; method in brief: as §2
# M14 = assay: Antiproliferative activity against human M14 cells assessed as cell growth at 10 uM; assay type: functional; details: read-out: Activity; method in brief: as §2
# [1] = target: Telomerase reverse transcriptase (Homo sapiens) (UniProt O14746); assay: Inhibition of TERT in human H1299 cells assessed as residual transcriptional activity at 100 uM after 24 hrs by SEAP reporter gene assay; values are per cent of control
# HCT-15 = assay: Antiproliferative activity against human HCT15 cells assessed as cell growth at 10 uM; assay type: functional; details: read-out: Activity; method in brief: as §2
# NCI-H322M = assay: Antiproliferative activity against human NCI-H322M cells assessed as cell growth at 10 uM; assay type: functional; details: read-out: Activity; method in brief: as §2
# NCI-H23 = assay: Antiproliferative activity against human NCI-H23 cells assessed as cell growth at 10 uM; assay type: functional; details: read-out: Activity; method in brief: as §2
# MCF7 = assay: Antiproliferative activity against human MCF7 cells assessed as cell growth at 10 uM; assay type: functional; details: read-out: Activity; method in brief: as §2
# NCI/ADR-RES = assay: Antiproliferative activity against human NCI/ADR-RES cells assessed as cell growth at 10 uM; assay type: functional; details: read-out: Activity; method in brief: as §2
# SK-MEL-28 = assay: Antiproliferative activity against human SK-MEL-28 cells assessed as cell growth at 10 uM; assay type: functional; details: read-out: Activity; method in brief: as §2
# UACC-62 = assay: Antiproliferative activity against human UACC62 cells assessed as cell growth at 10 uM; assay type: functional; details: read-out: Activity; method in brief: as §1
# ACHN = assay: Antiproliferative activity against human ACHN cells assessed as cell growth at 10 uM; assay type: functional; details: read-out: Activity; method in brief: as §2
# TK-10 = assay: Antiproliferative activity against human TK10 cells assessed as cell growth at 10 uM; assay type: functional; details: read-out: Activity; method in brief: as §1
# SF-295 = assay: Antiproliferative activity against human SF295 cells assessed as cell growth at 10 uM; assay type: functional; details: read-out: Activity; method in brief: as §2
# HL-60(TB) = assay: Antiproliferative activity against human HL-60(TB) cells assessed as cell growth at 10 uM; assay type: functional; details: read-out: Activity
# Method in brief: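 NCI Developmental Therapeutics Program 60-cell-line one-dose screen at 10^-5 M. Readout is growth percentage of treated cells relative to untreated control cells.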
# LOX IMVI = assay: Antiproliferative activity against human LOXIMVI cells assessed as cell growth at 10 uM; assay type: functional; details: read-out: Activity; method in brief: as §2
# Malme-3M = assay: Antiproliferative activity against human MALME-3M cells assessed as cell growth at 10 uM; assay type: functional; details: read-out: Activity; method in brief: as §2
# SK-MEL-5 = assay: Antiproliferative activity against human SK-MEL-5 cells assessed as cell growth at 10 uM; assay type: functional; details: read-out: Activity; method in brief: as §2
# SF-268 = assay: Antiproliferative activity against human SF268 cells assessed as cell growth at 10 uM; assay type: functional; details: read-out: Activity; method in brief: as §2
# NCI-H460 = assay: Antiproliferative activity against human NCI-H460 cells assessed as cell growth at 10 uM; assay type: functional; details: read-out: Activity; method in brief: as §2
# MDA-MB-231 = assay: Antiproliferative activity against human MDA-MB-231 cells assessed as cell growth at 10 uM; assay type: functional; details: read-out: Activity; method in brief: as §2
# SK-OV-3 = assay: Antiproliferative activity against human SKOV3 cells assessed as cell growth at 10 uM; assay type: functional; details: read-out: Activity; method in brief: as §2
# [2] = Cytotoxicity against human H1299 cells at 10 uM after 48 hrs by MTT assay; assay type: functional; details: NCI-H1299, 48 h
# Method in brief: (§3)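 H1299 non-small cell lung cancer cells were grown in RPMI 1640 with 10% FBS, penicillin and streptomycin at 37 °C under 5% CO2. About 2 × 10³ cells per well were seeded and left 24 h. Compounds were dissolved fresh in DMSO, diluted into complete medium and applied for 48 h. MTT was then added for 4 h at 37 °C, followed by lysis buffer (20% SDS, 50% DMF) for 16 h, and absorbance was read at 550 nm.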
# OVCAR-8 = assay: Antiproliferative activity against human OVCAR8 cells assessed as cell growth at 10 uM; assay type: functional; details: read-out: Activity; method in brief: as §2
# CCRF-CEM = assay: Antiproliferative activity against human CCRF-CEM cells assessed as cell growth at 10 uM; assay type: functional; details: read-out: Activity; method in brief: as §2
# SNB-75 = assay: Antiproliferative activity against human SNB75 cells assessed as cell growth at 10 uM; assay type: functional; details: read-out: Activity; method in brief: as §1
# OVCAR-3 = assay: Antiproliferative activity against human OVCAR-3 cells assessed as cell growth at 10 uM; assay type: functional; details: read-out: Activity; method in brief: as §2
# A498 = assay: Antiproliferative activity against human A498 cells assessed as cell growth at 10 uM; assay type: functional; details: read-out: Activity; method in brief: as §2
# HCT-116 = assay: Antiproliferative activity against human HCT116 cells assessed as cell growth at 10 uM; assay type: functional; details: read-out: Activity; method in brief: as §2
# 786-0 = assay: Antiproliferative activity against human 786-0 cells assessed as cell growth at 10 uM; assay type: functional; details: read-out: Activity; method in brief: as §2
# SW-620 = assay: Antiproliferative activity against human SW620 cells assessed as cell growth at 10 uM; assay type: functional; details: read-out: Activity; method in brief: as §1
# U-251 = assay: Antiproliferative activity against human U251 cells assessed as cell growth at 10 uM; assay type: functional; details: read-out: Activity; method in brief: as §1
# [3] = target: Telomerase reverse transcriptase (Homo sapiens) (UniProt O14746); assay: Inhibition of TERT in human H1299 cells assessed as residual transcriptional activity at 10 uM after 24 hrs by SEAP reporter gene assay; values are per cent of control
# A549 = assay: Antiproliferative activity against human A549 cells assessed as cell growth at 10 uM; assay type: functional; details: read-out: Activity; method in brief: as §2
# HCC 2998 = assay: Antiproliferative activity against human HCC2998 cells assessed as cell growth at 10 uM; assay type: functional; details: read-out: Activity; method in brief: as §2
# CAKI-1 = assay: Antiproliferative activity against human Caki1 cells assessed as cell growth at 10 uM; assay type: functional; details: read-out: Activity; method in brief: as §2
# HT-29 = assay: Antiproliferative activity against human HT-29 cells assessed as cell growth at 10 uM; assay type: functional; details: read-out: Activity; method in brief: as §2
# [4] = Cytotoxicity against human H1299 cells at 100 uM after 48 hrs by MTT assay; assay type: functional; details: NCI-H1299, 48 h; method in brief: as §3
# MDA-MB-435 = assay: Antiproliferative activity against human MDA-MB-435 cells assessed as cell growth at 10 uM; assay type: functional; details: read-out: Activity; method in brief: as §2
# EKVX = assay: Antiproliferative activity against human EKVX cells assessed as cell growth at 10 uM; assay type: functional; details: read-out: Activity; method in brief: as §2
# [5] = Antiproliferative activity against human Hs 578T cells assessed as cell growth at 10 uM; assay type: functional; details: read-out: Activity; method in brief: as §2
# NCI-H522 = assay: Antiproliferative activity against human NCI-H522 cells assessed as cell growth at 10 uM; assay type: functional; details: read-out: Activity; method in brief: as §2
# HOP-92 = assay: Antiproliferative activity against human HOP92 cells assessed as cell growth at 10 uM; assay type: functional; details: read-out: Activity; method in brief: as §2
# Chain of Telomerase reverse transcriptase (Homo sapiens) (O14746 whole entry): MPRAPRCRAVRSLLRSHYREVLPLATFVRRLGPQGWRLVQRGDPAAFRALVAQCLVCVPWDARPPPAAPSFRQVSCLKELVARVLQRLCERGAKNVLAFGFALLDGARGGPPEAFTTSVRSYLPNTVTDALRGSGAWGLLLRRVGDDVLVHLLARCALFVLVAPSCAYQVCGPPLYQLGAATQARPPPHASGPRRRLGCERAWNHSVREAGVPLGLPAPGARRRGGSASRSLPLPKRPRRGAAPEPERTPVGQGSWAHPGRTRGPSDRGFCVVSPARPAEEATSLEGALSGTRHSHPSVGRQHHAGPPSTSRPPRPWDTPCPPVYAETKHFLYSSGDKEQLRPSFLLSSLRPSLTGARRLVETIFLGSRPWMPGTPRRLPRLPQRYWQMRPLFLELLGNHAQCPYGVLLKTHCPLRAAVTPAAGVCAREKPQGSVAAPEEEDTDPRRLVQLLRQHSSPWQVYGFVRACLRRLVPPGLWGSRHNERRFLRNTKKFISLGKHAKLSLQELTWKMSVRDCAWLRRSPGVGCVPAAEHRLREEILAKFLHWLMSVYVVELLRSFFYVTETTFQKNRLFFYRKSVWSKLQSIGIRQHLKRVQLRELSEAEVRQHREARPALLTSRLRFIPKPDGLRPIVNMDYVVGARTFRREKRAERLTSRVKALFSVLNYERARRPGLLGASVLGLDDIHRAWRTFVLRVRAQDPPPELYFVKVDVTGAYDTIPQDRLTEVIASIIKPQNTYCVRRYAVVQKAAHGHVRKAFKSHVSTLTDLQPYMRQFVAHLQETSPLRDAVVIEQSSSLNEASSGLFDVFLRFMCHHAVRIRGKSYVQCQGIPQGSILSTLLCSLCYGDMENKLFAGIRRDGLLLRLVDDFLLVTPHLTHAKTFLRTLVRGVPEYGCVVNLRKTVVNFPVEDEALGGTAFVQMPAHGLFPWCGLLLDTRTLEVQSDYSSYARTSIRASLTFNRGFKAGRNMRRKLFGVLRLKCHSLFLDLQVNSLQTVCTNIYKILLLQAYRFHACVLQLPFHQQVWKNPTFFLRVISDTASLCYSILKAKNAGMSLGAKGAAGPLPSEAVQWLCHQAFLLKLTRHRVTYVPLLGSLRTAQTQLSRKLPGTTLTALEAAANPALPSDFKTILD
smiles,measurement,setting,value
O=C1c2ccccc2C(=O)c2c1ccc1nsnc21,growth at 10 µM,T47D,-45.5%
same,growth at 10 µM,UO-31,-79.3%
same,growth at 10 µM,MOLT-4,-40.1%
same,growth at 10 µM,SR,4.96%
same,growth at 10 µM,OVCAR-4,-94.4%
same,growth at 10 µM,M14,74.5%
same,residual activity,[1],9%
same,growth at 10 µM,HCT-15,1.48%
same,growth at 10 µM,NCI-H322M,126%
same,growth at 10 µM,NCI-H23,16.1%
same,growth at 10 µM,MCF7,-50.7%
same,growth at 10 µM,NCI/ADR-RES,-2.53%
same,growth at 10 µM,SK-MEL-28,15.5%
same,growth at 10 µM,UACC-62,-82.3%
same,growth at 10 µM,ACHN,-94.3%
same,growth at 10 µM,TK-10,97%
same,growth at 10 µM,SF-295,126%
same,growth at 10 µM,HL-60(TB),-21.8%
same,growth at 10 µM,LOX IMVI,-50.6%
same,growth at 10 µM,Malme-3M,-71.5%
same,growth at 10 µM,SK-MEL-5,8.52%
same,growth at 10 µM,SF-268,16.3%
same,growth at 10 µM,NCI-H460,77.4%
same,growth at 10 µM,MDA-MB-231,-17.3%
same,growth at 10 µM,SK-OV-3,101%
same,viability at 10 µM,[2],16%
same,growth at 10 µM,OVCAR-8,-10.1%
same,growth at 10 µM,CCRF-CEM,-30.8%
same,growth at 10 µM,SNB-75,79%
same,growth at 10 µM,OVCAR-3,-15.5%
same,growth at 10 µM,A498,130%
same,growth at 10 µM,HCT-116,-50%
same,growth at 10 µM,786-0,-26%
same,growth at 10 µM,SW-620,7.3%
same,growth at 10 µM,U-251,-89.3%
same,residual activity,[3],10%
same,growth at 10 µM,A549,104%
same,growth at 10 µM,HCC 2998,-0.74%
same,growth at 10 µM,CAKI-1,1.97%
same,growth at 10 µM,HT-29,117%
same,viability at 100 µM,[4],17%
same,growth at 10 µM,MDA-MB-435,-87.9%
same,growth at 10 µM,EKVX,103%
same,growth at 10 µM,[5],-7.4%
CC1(C)Nc2ccc3c(c2N1)C(=O)c1ccccc1C3=O,growth at 10 µM,T47D,83%
same,growth at 10 µM,UO-31,30.6%
same,growth at 10 µM,MOLT-4,116%
same,growth at 10 µM,SR,72.4%
same,growth at 10 µM,OVCAR-4,80.1%
same,growth at 10 µM,M14,83.7%
same,residual activity,[1],9%
same,growth at 10 µM,HCT-15,64.6%
same,growth at 10 µM,NCI-H322M,79.7%
same,growth at 10 µM,NCI-H23,87%
same,growth at 10 µM,MCF7,83.6%
same,growth at 10 µM,NCI/ADR-RES,103%
same,growth at 10 µM,SK-MEL-28,129%
same,growth at 10 µM,NCI-H522,38.9%
same,growth at 10 µM,UACC-62,67.6%
same,growth at 10 µM,ACHN,50.2%
same,growth at 10 µM,TK-10,62.4%
same,growth at 10 µM,SF-295,98%
same,growth at 10 µM,HL-60(TB),129%
same,growth at 10 µM,LOX IMVI,61.9%
same,growth at 10 µM,Malme-3M,155%
same,growth at 10 µM,SK-MEL-5,86.5%
same,growth at 10 µM,SF-268,90.2%
same,growth at 10 µM,NCI-H460,71.5%
same,growth at 10 µM,MDA-MB-231,72.9%
same,growth at 10 µM,SK-OV-3,35.9%
same,viability at 10 µM,[2],93%
same,growth at 10 µM,OVCAR-8,90.2%
same,growth at 10 µM,CCRF-CEM,74%
same,growth at 10 µM,SNB-75,78%
same,growth at 10 µM,OVCAR-3,78.2%
same,growth at 10 µM,A498,80.6%
same,growth at 10 µM,HCT-116,54.7%
same,growth at 10 µM,HOP-92,5.1%
same,growth at 10 µM,786-0,86.2%
same,growth at 10 µM,SW-620,91.7%
same,growth at 10 µM,U-251,87.8%
same,residual activity,[3],73%
same,growth at 10 µM,A549,94.6%
same,growth at 10 µM,HCC 2998,137%
same,growth at 10 µM,CAKI-1,61.7%
same,growth at 10 µM,HT-29,103%
same,viability at 100 µM,[4],31%
same,growth at 10 µM,MDA-MB-435,125%
same,growth at 10 µM,EKVX,63.1%
same,growth at 10 µM,[5],68.4%
